Activity calls are given as the source filed them. The calls are words filed in the database; no cut-off is given here.

One may read the IC50 as the concentration needed to halve the response being measured. Higher therefore signals lower potency.

Assay [1] can be described thus: Cell cycle arrest in human HeLaS3 cells assessed as accumulation at G2/M phase after 48 hrs using propidium iodide staining by flow cytometry (reference value: 16.21%). The class given is functional, cell-based. Particulars: HeLa S3. In outline: (§1)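 HeLa S-3 cells incubated without (control) or with compound for 9, 24 or 48 h, then fixed and stained with propidium iodide. DNA content read by flow cytometry. Populations given as percent in sub-G1, G1, S and G2/M phases.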
A general note: A flow cytometer gives signals particle by particle.

A short description of assay [2]: Cell cycle arrest in human HeLaS3 cells assessed as accumulation at G2/M phase after 24 hrs using propidium iodide staining by flow cytometry (reference value: 16.21%). The class given is functional, cell-based. Particulars: HeLa S3. In outline:
as §1

Assay [3] is described as follows: Cell cycle arrest in human HeLaS3 cells assessed as accumulation at G2/M phase after 9 hrs using propidium iodide staining by flow cytometry (reference value: 16.21%). It counts as functional, cell-based. Particulars: HeLa S3. In a few lines: as §1
Assay [4] can be described thus: Cell cycle arrest in human HeLaS3 cells assessed as accumulation at S phase after 48 hrs using propidium iodide staining by flow cytometry (reference value: 6.36%). The class given is functional, cell-based. Particulars: HeLa S3.
Assay [5] can be described thus: Cell cycle arrest in human HeLaS3 cells assessed as accumulation at S phase after 24 hrs using propidium iodide staining by flow cytometry (reference value: 6.36%). It counts as functional, cell-based. Particulars: HeLa S3.
Assay [6] is described as follows: Cell cycle arrest in human HeLaS3 cells assessed as accumulation at S phase after 9 hrs using propidium iodide staining by flow cytometry (reference value: 6.36%). Particulars: HeLa S3. The class given is functional, cell-based.
Assay [7] in a line: Cell cycle arrest in human HeLaS3 cells assessed as accumulation at G1 phase after 48 hrs using propidium iodide staining by flow cytometry (reference value: 75.29%). Particulars: HeLa S3. It counts as functional, cell-based. In outline:
as §1

Assay [8] in a line: Cell cycle arrest in human HeLaS3 cells assessed as accumulation at G1 phase after 24 hrs using propidium iodide staining by flow cytometry (reference value: 75.29%). The class given is functional, cell-based. Particulars: HeLa S3. In a few lines: as §1
The nature of assay [9]: Cell cycle arrest in human HeLaS3 cells assessed as accumulation at G1 phase after 9 hrs using propidium iodide staining by flow cytometry (reference value: 75.29%). The class given is functional, cell-based. Particulars: HeLa S3. In outline:
as §1

A short description of assay [10]: Cell cycle arrest in human HeLaS3 cells assessed as accumulation at sub-G1 phase after 48 hrs using propidium iodide staining by flow cytometry (reference value: 2.41%). It counts as functional, cell-based. Particulars: HeLa S3. In outline:
as §1

Assay [11] can be described thus: Cell cycle arrest in human HeLaS3 cells assessed as accumulation at sub-G1 phase after 24 hrs using propidium iodide staining by flow cytometry (reference value: 2.41%). The class given is functional, cell-based. Particulars: HeLa S3. In outline: as §1
Assay [12] can be described thus: Cell cycle arrest in human HeLaS3 cells assessed as accumulation at sub-G1 phase after 9 hrs using propidium iodide staining by flow cytometry (reference value: 2.41%). It counts as functional, cell-based. Particulars: HeLa S3. In a few lines: as §1
The test system of assay [13] is HeLa S3. The assay can be described thus: Induction of apoptosis in human HeLaS3 cells assessed as DNA fragmentation after 48 hrs agarose-gel electrophoresis. The class given is functional, cell-based. In a few lines:
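HeLa S-3 cells treated with compound for 48 h. Genomic DNA extracted and run on a 2% agarose gel beside a 100 bp ladder marker to detect DNA fragmentation.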

Assay [14] deals with HeLa S3. The assay can be described thus: Induction of apoptosis in human HeLaS3 cells assessed as formation of chromatin condensation and fragmented nuclei after 48 hrs by Hoechst 33342 staining. The class given is functional, cell-based. In a few lines:
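HeLa S-3 cells treated with compound for 48 h, then stained with Hoechst 33342. Nuclear chromatin examined by fluorescence microscopy for condensation and fragmented nuclei, with untreated cells as comparison.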

A short description of assay [15]: Cytotoxicity against mouse Sarcoma 180 cells after 24 to 72 hrs by MTT assay. The class given is functional, cell-based. In outline: (§2)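 MTT assay. IC50 taken as the drug concentration giving 50% inhibition of cell growth. Values are mean ± S.D. of four independent experiments, each run in triplicate.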
In general terms: Formazan colour is commonly taken as a measure of viable cells.

Another assay deals with HEK-293T. The assay can be described thus: Cytotoxicity against human 293T cells after 24 to 72 hrs by MTT assay. It counts as cell-based. In outline: as §2
A short description of assay [16]: Cytotoxicity against human HeLaS3 cells after 24 to 72 hrs by MTT assay. The class given is functional, cell-based. Particulars: HeLa S3. In a few lines:
as §2

Consider `O=C(Nc1cc(Cl)cc2c1[nH]c1cnc(NCc3ccccc3)cc12)c1ccccc1`, for which the Activity amounted to 55.3% in assay [1]; 40.1% in assay [2]; 49.1% in assay [3]; 11.1% in assay [4]; 12.7% in [5]; 10.4% in [6]. Moreover, the Activity in assay [7] was 11.7%; in assay [8], 32.4%; in assay [9], 33.9%; in assay [10], 22%; in [11] it was 14.8%; in assay [12], 6.59%. For the same compound, the result with HeLa S3 [13] and in the assay on HeLa S3 [14] was Active. Also, the IC50 in assay [15] was 2800 nM; in the assay on HEK-293T, 4800 nM; in assay [16] it was 4600 nM.

Consider `Clc1ccc2[nH]c3cnc(NCc4ccccc4)cc3c2c1`, for which the Activity in assay [1] is 49%; in assay [2], 69.5%; in assay [3], 46.9%; in [4], 11.3%; in [5] it was 7.74%; in [6] it was 10.9%. For the same compound, the Activity in assay [7] was found to be 18.2%; in assay [8] it was 8.2%; in [9], 33%; in assay [10] it was 21.4%; in assay [11], 14.6%; in [12], 9.14%. Besides, the result in the assay with HeLa S3 [13] and in the assay on HeLa S3 [14] was Active. Also, the IC50 in assay [15] was found to be 1800 nM; in assay [16] it was 2800 nM.

These data come from ChEMBL document CHEMBL2169842, “Structure-activity relationship in the antitumor activity of 6-, 8- or 6,8-substituted 3-benzylamino-β-carboline derivatives” (Bioorg Med Chem Lett, 2012).
